Measurements gathered from unrelated publications.
Protocols differ between the studies behind these lines.

| SMILES | assay | system | conditions | quantity | value |
| --- | --- | --- | --- | --- | --- |
| CC(C)(C)[C@H](NC(=O)[C@H](CCONC(=N)N)NC(=O)Cc1ccc(CNC(=N)N)cc1)C(=O)N[C@@H](CCONC(=N)N)C(=O)NCc1ccc(C(=N)N)cc1 |  | male Sprague-Dawley rat, plasma | intravenous, 1 mg/kg | C0 | 2080 ng/mL |
| Cc1ncc(C)n2nc(/C=C/c3nc(N4CCCC4)cc(N4CCOCC4)n3)nc12 |  | male Fischer 344 rat, plasma | oral, 0.3 mg/kg, 1 h | concentration | 50 ng/mL |
| Cc1cc(C)nc(Nc2ncc(C(=O)NCCc3c(C)[nH]c4ccccc34)cn2)c1 | metabolic stability | mouse, liver microsomes | 1 µM | half-life | 0.0783 h |
| C[C@H](Cn1cnc2c(N)ncnc21)OCP(=O)(O)OCCCOCCCCCCCCCCCCCC#CC(F)(F)F.N | metabolic stability | CD-1 mouse, liver microsomes | 3 µM, pH 7.4 | half-life | > 2 h |
| N=c1c2c(-c3ccccc3)c(-c3ccccc3)n(Cc3ccccc3)c2ncn1[C@H]1CC[C@H](O)CC1 | metabolic stability | mouse, liver microsomes | 1 µM | half-life | > 2 h |
| N#C[C@@H]1CC(F)(F)CN1C(=O)CNC(=O)c1ccnc2ccc(OCCCN3CCN(C(=O)CN4CCN(CC(=O)[O-])CCN(CC(=O)[O-])CC4)CC3)cc12.[18F-].[Al+3] |  | rat, stomach | intravenous, 2 h | tracer uptake | 1.05 %ID/g |
| Cl.Cl.O=C(CCN1CCCCC1)c1ccc(-c2ccc(C(=O)CCN3CCCCC3)cc2)cc1 |  | Sprague-Dawley rat, plasma | oral, 100 mg/kg | half-life | 8.23 h |
| O=C(Nc1cccnn1)N1CCN([C@@H]2CCOc3cc(C(F)(F)F)ccc32)CC1 |  | male Sprague-Dawley rat, plasma | oral, 1 mg/kg, 1 h | concentration | 125 ng/mL |
| C[C@H](Cn1cnc2c(N)ncnc21)OCP(=O)(O)OCCCOCCCCCCCCCCCCC#C[Si](C)(C)C.N | metabolic stability | CD-1 mouse, liver microsomes | 3 µM, pH 7.4 | half-life | > 2 h |
